Results collected from several papers.
CDK9: Cyclin-dependent kinase 9 (CDK9, Homo sapiens, UniProt P50750)
CDK9 with cyclin T1: Cyclin-dependent kinase 9, with cyclin T1 (CDK9, Homo sapiens, UniProt P50750)
CDK9 with cyclin K: Cyclin-dependent kinase 9, with cyclin K (CDK9, Homo sapiens, UniProt P50750)

CNC(=O)c1ccc(Nc2ncc(C(F)(F)F)c(NCc3nccnc3N(C)S(C)(=O)=O)n2)cc1  remaining binding (CDK9; cell-free assay; competition with immobilised ligand; 0.1 µM): 86%
CN(C)C1CCN(CC#Cc2nn(C3CCCC3)c3nc(NCc4ccccc4)ncc23)C1 (centres unmarked)  inhibition (CDK9 with cyclin T1; enzyme activity; inhibitor; FRET; 10 µM): -12%
COc1cc(Cl)c(C(=O)N[C@@H](CN[C@H]2CC[C@@H](N)CC2)Cc2ccc(C#N)cc2)cc1-c1ccc(CN[C@H](C)c2ccc(C)cc2)o1  remaining activity (CDK9 with cyclin T1; enzyme activity; inhibitor; 1 µM): 99%
CCc1ccccc1C(=O)Nc1n[nH]c2c(C)c(F)c(C3C(C#N)=C(C)N(C)C(C)=C3C#N)cc12  remaining binding (CDK9; cell-free assay; competition with immobilised ligand; 1 µM): 94%
Nc1nc(Nc2ccc(S(N)(=O)=O)cc2)sc1C(=O)c1ccccc1[N+](=O)[O-]  inhibition (CDK9; enzyme activity; inhibitor; 0.1 µM): 90 to 93%
Cc1cnc(NC2CCOCC2)nc1-n1cnc(C(=O)NC(CN)c2cc(F)cc(Cl)c2)c1 (centres unmarked)  remaining activity (CDK9 with cyclin T1; enzyme activity; inhibitor; radiometric; 1 µM): 46%
O=C1Nc2ccc(Cl)cc2C1=Cc1cc(Cl)c(O)c(Cl)c1  remaining signal (CDK9 with cyclin T1; cell-free assay; 0.5 µM): 95.2%
O=C(CSc1nc2nccnc2c(=O)n1CCc1ccccc1)Nc1nccs1  inhibition (CDK9 with cyclin K; enzyme activity; inhibitor; 10 µM): -8%
CCOc1cc(-c2nncn2C)ccc1Nc1ncc2cc(C)nc(NCC(C)(C)C)c2n1  inhibition (CDK9 with cyclin K; cell-free assay; TR-FRET; 1 µM): ≤ 15%
CCC(=O)N[C@@H]1CC[C@H](C(=O)N(C)c2ccc(-c3nc4ccccc4o3)cc2)C1  remaining binding (CDK9; cell-free assay; competition with immobilised ligand; 1 µM): 100%
Cc1ccc(-n2nc(C(C)(C)C)cc2NC(=O)Nc2ccc(OCCN3CCOCC3)c3ccccc23)cc1  inhibition (CDK9 with cyclin T1; enzyme activity; inhibitor; 10 µM): -17%
C#Cc1cccc(Nc2ncnc3cc(OCCOC)c(OCCOC)cc23)c1  remaining signal (CDK9 with cyclin T1; cell-free assay; 0.5 µM): 87.3%
CC(C)(C)c1nc2c(s1)c1nc(N)ncc1c1ccc(NS(=O)(=O)c3c(F)cccc3F)c(F)c12  remaining activity (CDK9 with cyclin T1; enzyme activity; inhibitor; radiometric; 1 µM): 102%
Cc1ccc(NC(=O)c2ccc(CN3CCN(C)CC3)cc2)cc1Nc1nc(-c2cccnc2)cs1  remaining signal (CDK9 with cyclin T1; cell-free assay; 0.5 µM): 99.2%
COc1cc(-c2cc(-c3ccc(N4CCNCC4)cc3)cnc2C)cc(OC)c1OC  inhibition (CDK9 with cyclin T1; enzyme activity; inhibitor; 1 µM): 3%
CO[C@@H](C)c1c(Nc2ccc([C@H](N(C)C(=O)C3CCS(=O)(=O)CC3)C(F)(F)F)cc2)cnc2cc(Cl)nn12  remaining binding (CDK9; cell-free assay; competition with immobilised ligand; 1 µM): 85%
Cc1ccc(Nc2nccc(N(C)c3ccc4c(C)n(C)nc4c3)n2)cc1S(N)(=O)=O  remaining activity (CDK9 with cyclin T1; enzyme activity; inhibitor; 0.5 µM): 91.5%
O=C1CCc2cc(Nc3cc(OC4CCOCC4)c([N+](=O)[O-])cc3Cl)ccc2N1  remaining binding (CDK9; cell-free assay; competition with immobilised ligand; 1 µM): 97%
CCCOc1ccc(OC)c(F)c1C(=O)c1ccc(C(=O)N[C@@H]2CNC[C@H]2NC(=O)c2ccc3[nH]ncc3c2)cc1  remaining activity (CDK9 with cyclin T1; enzyme activity; inhibitor; 10 µM): 101%
O=C1NC(=O)c2cc(Nc3ccc(F)cc3)c(Nc3ccc(F)cc3)cc21  remaining signal (CDK9 with cyclin T1; cell-free assay; 0.5 µM): 95.4%
CNC(=O)c1cc(Oc2ccc(NC(=O)Nc3ccc(Cl)c(C(F)(F)F)c3)cc2)ccn1  inhibition (CDK9 with cyclin T1; enzyme activity; inhibitor; 10 µM): -6%
CS(=O)(=O)NCC[C@H](NC(=O)c1cncc2c1cnn2-c1ccc(F)cc1)c1ccnc(S(C)(=O)=O)c1  remaining binding (CDK9; cell-free assay; competition with immobilised ligand; 1 µM): 100%
CCN(CC)CCNC(=O)c1c(C)[nH]c(/C=C2\C(=O)Nc3ccc(F)cc32)c1C  inhibition (CDK9 with cyclin T1; enzyme activity; inhibitor; 10 µM): 37%
CCCS(=O)(=O)Nc1ccc(F)c(C(=O)c2c[nH]c3ncc(-c4ccc(Cl)cc4)cc23)c1F  inhibition (CDK9 with cyclin T1; enzyme activity; inhibitor; 1 µM): < 10%
Cc1nc(C2CCN(C(=O)c3ccc(OC(F)(F)F)cc3N)CC2)c2ncc(N3CCN(C)CC3)cc2n1  remaining binding (CDK9; cell-free assay; competition with immobilised ligand; 1 µM): 79%
CCCCNc1ncc2c(-c3ccc(F)cc3)nn(C[C@H]3CC[C@H](N)CC3)c2n1  inhibition (CDK9; target engagement in cells; inhibitor; chemoproteomics; 20 mM): 29.3%
COc1cc(Nc2cnc(C#N)c(O[C@H](C)CN(C)C)n2)ncc1-c1cnn(C)c1  remaining activity (CDK9 with cyclin T1; enzyme activity; inhibitor; radiometric; 1 µM): 84%
COc1cc(/C=C/C(=O)CC(=O)/C=C/c2ccc(O)c(OC)c2)ccc1O  activity vs control (CDK9 with cyclin T1; enzyme activity; inhibitor; 1 µM): 88%
C[C@H](c1cccc(C#N)c1)n1cc(Cl)cc(C(N)=O)c1=N  remaining binding (CDK9; cell-free assay; competition with immobilised ligand; 1 µM): 84%
Cc1ccc(C(=O)Nc2ccc(CN3CCN(C)CC3)c(C(F)(F)F)c2)cc1C#Cc1cnc2cccnn12  remaining activity (CDK9; enzyme activity; inhibitor; 23.5 nM): 96%
N#CCCc1ccc2c(c1)-c1[nH]c3ccc([N+](=O)[O-])cc3c1CC(=O)N2  remaining signal (CDK9 with cyclin K; cell-free assay; 0.5 µM): 23.7%
CC(C)(C)c1nc(-c2cccc(NS(=O)(=O)c3c(F)cccc3F)c2F)c(-c2ccnc(N)n2)s1  remaining activity (CDK9 with cyclin K; enzyme activity; inhibitor; radiometric; 1 µM): 98%
